Tested on: HEK-293T
Assay: Multiplex assay against HEK293T
Type: toxicity, cell-based
Conditions: human
In short: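 Live cells carried four stains from seeding: Hoechst33342, BioTracker Green Microtubule Cytoskeleton Dye, MitoTracker Red and Annexin V Alexa Fluor 680. They were imaged on a CQ1 microscope at 37°C and 5% CO2 after compound addition. Using CellPathfinder machine-learning gating, cells were split into Hoechst high-intensity objects or normal cells, normal cells into healthy, pyknosed or fragmented nuclei, and pyknosed cells into mitotic or apoptotic; tubulin, mitochondrial-mass and membrane-permeability phenotypes are per cents of healthy-nucleus cells.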

[1] = 12 h, 1 µM, compound concentration 1 uM, replicate 1
[2] = 12 h, 1 µM, compound concentration 1 uM, replicate 2
[3] = 12 h, 10 µM, compound concentration 10 uM, replicate 1
[4] = 12 h, 10 µM, compound concentration 10 uM, replicate 2
[5] = 24 h, 1 µM, compound concentration 1 uM, replicate 1
[6] = 24 h, 1 µM, compound concentration 1 uM, replicate 2
[7] = 24 h, 10 µM, compound concentration 10 uM, replicate 1
[8] = 24 h, 10 µM, compound concentration 10 uM, replicate 2
[9] = 48 h, 1 µM, compound concentration 1 uM, replicate 1
[10] = 48 h, 1 µM, compound concentration 1 uM, replicate 2
[11] = 48 h, 10 µM, compound concentration 10 uM, replicate 1
[12] = 48 h, 10 µM, compound concentration 10 uM, replicate 2

C[C@@H]1C[C@H]2[C@@H]3CCC4=CC(=O)C=C[C@]4(C)[C@@]3(F)[C@@H](O)C[C@]2(C)[C@@]1(O)C(=O)CO [DEXAMETHASONE]
Population Apoptotic (%) [1]: 37% | Population Fragmented Nuclei (%) [1]: 8% | Population Healthy Nuclei (%) [1]: 78% | Population Hoechst High Intensity Objects (%) [1]: 2% | Population Membrane Permeable-Phenotype (%) [1]: 1% | Population Mitochondria Different-Phenotype (%) [1]: 45% | Population Mitotic Cells (%) [1]: 62% | Population Normal (%) [1]: 97% | Population Pyknosed Nuclei (%) [1]: 12% | Population Tubulin-Different-Phenotype (%) [1]: 24% | Total Cell Count [1]: 420 | Population Apoptotic (%) [2]: 53% | Population Fragmented Nuclei (%) [2]: 7% | Population Healthy Nuclei (%) [2]: 80% | Population Hoechst High Intensity Objects (%) [2]: 8% | Population Membrane Permeable-Phenotype (%) [2]: 0% | Population Mitochondria Different-Phenotype (%) [2]: 62% | Population Mitotic Cells (%) [2]: 46% | Population Normal (%) [2]: 91% | Population Tubulin-Different-Phenotype (%) [2]: 26% | Total Cell Count [2]: 372 | Population Apoptotic (%) [3]: 37% | Population Fragmented Nuclei (%) [3]: 7% | Population Healthy Nuclei (%) [3]: 79% | Population Hoechst High Intensity Objects (%) [3]: 6% | Population Membrane Permeable-Phenotype (%) [3]: 0% | Population Mitochondria Different-Phenotype (%) [3]: 44% | Population Mitotic Cells (%) [3]: 62% | Population Normal (%) [3]: 93% | Population Pyknosed Nuclei (%) [3]: 13% | Population Tubulin-Different-Phenotype (%) [3]: 33% | Total Cell Count [3]: 374 | Population Apoptotic (%) [4]: 44% | Population Fragmented Nuclei (%) [4]: 5% | Population Healthy Nuclei (%) [4]: 81% | Population Hoechst High Intensity Objects (%) [4]: 14% | Population Mitochondria Different-Phenotype (%) [4]: 69% | Population Mitotic Cells (%) [4]: 55% | Population Normal (%) [4]: 85% | Population Tubulin-Different-Phenotype (%) [4]: 39% | Total Cell Count [4]: 436 | Population Apoptotic (%) [5]: 31% | Population Fragmented Nuclei (%) [5]: 9% | Population Healthy Nuclei (%) [5]: 78% | Population Hoechst High Intensity Objects (%) [5]: 4% | Population Membrane Permeable-Phenotype (%) [5]: 0% | Population Mitochondria Different-Phenotype (%) [5]: 30% | Population Mitotic Cells (%) [5]: 68% | Population Normal (%) [5]: 95% | Population Pyknosed Nuclei (%) [5]: 12% | Population Tubulin-Different-Phenotype (%) [5]: 17% | Total Cell Count [5]: 569 | Population Apoptotic (%) [6]: 42% | Population Fragmented Nuclei (%) [6]: 12% | Population Healthy Nuclei (%) [6]: 79% | Population Hoechst High Intensity Objects (%) [6]: 7% | Population Mitochondria Different-Phenotype (%) [6]: 45% | Population Mitotic Cells (%) [6]: 57% | Population Normal (%) [6]: 92% | Population Pyknosed Nuclei (%) [6]: 8% | Total Cell Count [6]: 499 | Population Apoptotic (%) [7]: 36% | Population Fragmented Nuclei (%) [7]: 8% | Population Healthy Nuclei (%) [7]: 74% | Population Hoechst High Intensity Objects (%) [7]: 6% | Population Membrane Permeable-Phenotype (%) [7]: 0% | Population Mitochondria Different-Phenotype (%) [7]: 30% | Population Mitotic Cells (%) [7]: 63% | Population Normal (%) [7]: 93% | Population Pyknosed Nuclei (%) [7]: 16% | Population Tubulin-Different-Phenotype (%) [7]: 29% | Total Cell Count [7]: 453 | Population Apoptotic (%) [8]: 44% | Population Fragmented Nuclei (%) [8]: 9% | Population Healthy Nuclei (%) [8]: 79% | Population Hoechst High Intensity Objects (%) [8]: 15% | Population Mitochondria Different-Phenotype (%) [8]: 43% | Population Mitotic Cells (%) [8]: 56% | Population Normal (%) [8]: 84% | Population Pyknosed Nuclei (%) [8]: 11% | Population Tubulin-Different-Phenotype (%) [8]: 22% | Total Cell Count [8]: 513 | Population Apoptotic (%) [9]: 30% | Population Fragmented Nuclei (%) [9]: 15% | Population Healthy Nuclei (%) [9]: 77% | Population Hoechst High Intensity Objects (%) [9]: 1% | Population Membrane Permeable-Phenotype (%) [9]: 1% | Population Mitochondria Different-Phenotype (%) [9]: 18% | Population Mitotic Cells (%) [9]: 69% | Population Normal (%) [9]: 98% | Population Pyknosed Nuclei (%) [9]: 7% | Population Tubulin-Different-Phenotype (%) [9]: 12% | Total Cell Count [9]: 915 | Population Apoptotic (%) [10]: 27% | Population Healthy Nuclei (%) [10]: 78% | Population Hoechst High Intensity Objects (%) [10]: 3% | Population Membrane Permeable-Phenotype (%) [10]: 0% | Population Mitochondria Different-Phenotype (%) [10]: 27% | Population Mitotic Cells (%) [10]: 72% | Population Normal (%) [10]: 96% | Population Pyknosed Nuclei (%) [10]: 6% | Population Tubulin-Different-Phenotype (%) [10]: 15% | Total Cell Count [10]: 685 | Population Apoptotic (%) [11]: 25% | Population Fragmented Nuclei (%) [11]: 15% | Population Healthy Nuclei (%) [11]: 76% | Population Hoechst High Intensity Objects (%) [11]: 3% | Population Membrane Permeable-Phenotype (%) [11]: 0% | Population Mitochondria Different-Phenotype (%) [11]: 18% | Population Mitotic Cells (%) [11]: 75% | Population Normal (%) [11]: 96% | Population Pyknosed Nuclei (%) [11]: 7% | Population Tubulin-Different-Phenotype (%) [11]: 14% | Total Cell Count [11]: 760 | Population Apoptotic (%) [12]: 50% | Population Fragmented Nuclei (%) [12]: 16% | Population Hoechst High Intensity Objects (%) [12]: 6% | Population Mitochondria Different-Phenotype (%) [12]: 28% | Population Mitotic Cells (%) [12]: 49% | Population Normal (%) [12]: 93% | Population Tubulin-Different-Phenotype (%) [12]: 19% | Total Cell Count [12]: 756

CSCC[C@H](NC=O)C(=O)N[C@@H](CC(C)C)C(=O)N[C@@H](Cc1ccccc1)C(=O)O
Population Mitochondria Different-Phenotype (%) [1]: 47% | Population Tubulin-Different-Phenotype (%) [1]: 23% | Total Cell Count [1]: 466 | Population Apoptotic (%) [2]: 28% | Population Mitochondria Different-Phenotype (%) [2]: 57% | Population Mitotic Cells (%) [2]: 71% | Population Tubulin-Different-Phenotype (%) [2]: 16% | Total Cell Count [2]: 437 | Population Mitochondria Different-Phenotype (%) [3]: 52% | Population Tubulin-Different-Phenotype (%) [3]: 37% | Total Cell Count [3]: 366 | Population Apoptotic (%) [4]: 54% | Population Mitochondria Different-Phenotype (%) [4]: 64% | Population Mitotic Cells (%) [4]: 45% | Population Tubulin-Different-Phenotype (%) [4]: 31% | Total Cell Count [4]: 375 | Population Apoptotic (%) [5]: 21% | Population Mitochondria Different-Phenotype (%) [5]: 21% | Population Mitotic Cells (%) [5]: 78% | Population Tubulin-Different-Phenotype (%) [5]: 14% | Total Cell Count [5]: 679 | Population Mitochondria Different-Phenotype (%) [6]: 37% | Population Tubulin-Different-Phenotype (%) [6]: 12% | Total Cell Count [6]: 550 | Population Apoptotic (%) [7]: 25% | Population Mitochondria Different-Phenotype (%) [7]: 38% | Population Mitotic Cells (%) [7]: 75% | Population Tubulin-Different-Phenotype (%) [7]: 25% | Total Cell Count [7]: 479 | Population Apoptotic (%) [8]: 36% | Population Mitochondria Different-Phenotype (%) [8]: 53% | Population Mitotic Cells (%) [8]: 64% | Population Tubulin-Different-Phenotype (%) [8]: 22% | Total Cell Count [8]: 490 | Population Apoptotic (%) [9]: 29% | Population Mitochondria Different-Phenotype (%) [9]: 12% | Population Tubulin-Different-Phenotype (%) [9]: 12% | Total Cell Count [9]: 1154 | Population Apoptotic (%) [10]: 20% | Population Mitochondria Different-Phenotype (%) [10]: 17% | Population Mitotic Cells (%) [10]: 79% | Total Cell Count [10]: 838 | Population Apoptotic (%) [11]: 28% | Population Mitochondria Different-Phenotype (%) [11]: 24% | Population Mitotic Cells (%) [11]: 71% | Population Tubulin-Different-Phenotype (%) [11]: 12% | Total Cell Count [11]: 704 | Population Apoptotic (%) [12]: 36% | Population Mitochondria Different-Phenotype (%) [12]: 28% | Population Mitotic Cells (%) [12]: 63% | Population Tubulin-Different-Phenotype (%) [12]: 14% | Total Cell Count [12]: 674

From ChEMBL document CHEMBL5058577, “EUbOPEN Chemogenomics Library 2 (Multiplex)” (2022)
